Measurements from ChEMBL document CHEMBL1629475, “Synthesis of new chalcone derivatives containing a rhodanine-3-acetic acid moiety with potential anti-bacterial activity” (2010).
Active and inactive are the calls of the source. The calls are words filed in the database; no cut-off is given here.

Tests used:
[1] = system: Staphylococcus aureus; test: Antibacterial activity against Staphylococcus aureus KCTC 503 at 64 ug/ml; format: functional, organism-based
[2] = system: Streptococcus mutans; test: Antibacterial activity against Streptococcus mutans KCTC 3065 at 64 ug/ml; format: functional, organism-based
[3] = system: Escherichia coli; test: Antibacterial activity against Escherichia coli 1924 at 64 ug/ml; format: functional, organism-based
[4] = system: Escherichia coli; test: Antibacterial activity against Escherichia coli 1356 at 64 ug/ml; format: functional, organism-based
[5] = system: Streptococcus mutans; test: Antibacterial activity against Streptococcus mutans KCTC 3289 at 64 ug/ml; format: functional, organism-based
[6] = system: Escherichia coli; test: Antibacterial activity against Escherichia coli 1924 after 20 hrs by twofold serial dilution technique; format: functional; details: Escherichia coli, 1924, 20 h
Outline: (§1)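 Inoculum was 10⁵ CFU/mL. MIC was read after 20 h at 37 °C. The MRSA and QRSA strains were multidrug-resistant clinical isolates. Oxacillin and norfloxacin served as positive controls.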

[7] = system: Staphylococcus aureus; test: Antibacterial activity against Staphylococcus aureus KCTC 503 after 20 hrs by twofold serial dilution technique; format: functional; details: KCTC 503, 20 h; outline: as §1
[8] = system: Staphylococcus aureus; test: Antibacterial activity against Staphylococcus aureus KCTC 209 after 20 hrs by twofold serial dilution technique; format: functional; details: KCTC 209, 20 h; outline: as §1
[9] = system: Streptococcus mutans; test: Antibacterial activity against Streptococcus mutans KCTC 3065 after 20 hrs by twofold serial dilution technique; format: functional; details: KCTC 3065, 20 h
Outline: (§2)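 Inoculum was 10⁵ CFU/mL, and MIC was read after incubation at 37 °C for 20 h. Oxacillin and norfloxacin were the positive controls.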

[10] = system: Staphylococcus aureus; test: Antibacterial activity against Staphylococcus aureus KCTC 209 at 64 ug/ml; format: functional, organism-based
[11] = system: Streptococcus mutans; test: Antibacterial activity against Streptococcus mutans KCTC 3289 after 20 hrs by twofold serial dilution technique; format: functional; details: KCTC 3289, 20 h; outline: as §2
[12] = system: Staphylococcus aureus; test: Antibacterial activity against Staphylococcus aureus RN 4220 at 64 ug/ml; format: functional, organism-based
[13] = system: Staphylococcus aureus; test: Antibacterial activity against Staphylococcus aureus RN 4220 after 20 hrs by twofold serial dilution technique; format: functional; details: RN 4220, 20 h; outline: as §1
[14] = system: Escherichia coli; test: Antibacterial activity against Escherichia coli 1356 after 20 hrs by twofold serial dilution technique; format: functional; details: Escherichia coli, 1356, 20 h; outline: as §1

- MIC [6]: > 64 µg/mL
- MIC [7]: > 64 µg/mL
- MIC [8]: > 64 µg/mL
- MIC [9]: > 64 µg/mL
- MIC [11]: > 64 µg/mL
- MIC [13]: > 64 µg/mL
- MIC [14]: > 64 µg/mL
Structure (SMILES): O=C(O)CN1C(=O)/C(=C\c2ccc(/C=C/C(=O)c3ccccc3Cl)cc2)SC1=S
- Activity [1]: inactive
- Activity [2]: inactive
- Activity [3]: inactive
- Activity [4]: inactive
- Activity [5]: inactive
- Activity [10]: inactive
- Activity [12]: inactive
